Experimental data: ChEMBL document CHEMBL1146459, “Production of biologically active taxoids by a callus culture of Taxus cuspidata” (2004)

Assays:
[1] = Growth inhibition of human HBC5 cells after 48 hrs by SRB assay; assay type: functional; conditions: HBC5, 48 h
HCC 2998 = experiment: Growth inhibition of human HCC2998 cells after 48 hrs by SRB assay; assay type: functional; conditions: HCC 2998, 48 h
MKN-28 = experiment: Growth inhibition of human MKN28 cells after 48 hrs by SRB assay; assay type: functional; conditions: MKN-28, 48 h
OVCAR-3 = experiment: Growth inhibition of human OVCAR-3 cells after 48 hrs by SRB assay; assay type: functional; conditions: OVCAR-3, 48 h
[2] = Reversal of multidrug resistance in human 2780AD cells assessed as [3H]vincristine accumulation at 1 ug/mL after 2 hrs relative to control; assay type: functional, A2780 ADR
Method in brief: (§1)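 Multidrug-resistant human ovarian cancer 2780AD cells were exposed to taxoids at 0.1, 1 or 10 µg/mL. Radiolabelled vincristine accumulated in the cells was measured as dpm/well, using means of triplicate determinations. Results are expressed as % of vincristine accumulated relative to the control experiment. They were also scored on a seven-level index according to the range of relative accumulation.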

[3] = Reversal of multidrug resistance in human 2780AD cells assessed as [3H]vincristine accumulation at 10 ug/mL after 2 hrs relative to control; assay type: functional, A2780 ADR; method in brief: as §1
MCF7 = experiment: Growth inhibition of human MCF7 cells after 48 hrs by SRB assay; assay type: functional; conditions: MCF7, 48 h
MKN-74 = experiment: Growth inhibition of human MKN74 cells after 48 hrs by SRB assay; assay type: functional; conditions: MKN-74, 48 h
NCI-H460 = experiment: Growth inhibition of human NCI-H460 cells after 48 hrs by SRB assay; assay type: functional; conditions: NCI-H460, 48 h
NCI-H522 = experiment: Growth inhibition of human NCI-H522 cells after 48 hrs by SRB assay; assay type: functional; conditions: NCI-H522, 48 h
SK-OV-3 = experiment: Growth inhibition of human SKOV3 cells after 48 hrs by SRB assay; assay type: functional; conditions: SK-OV-3, 48 h
NCI-H23 = experiment: Growth inhibition of human NCI-H23 cells after 48 hrs by SRB assay; assay type: functional; conditions: NCI-H23, 48 h
KM12 = experiment: Growth inhibition of human KM12 cells after 48 hrs by SRB assay; assay type: functional; conditions: KM12, 48 h
[4] = Reversal of multidrug resistance in human 2780AD cells assessed as [3H]vincristine accumulation at 0.1 ug/mL after 2 hrs relative to verapamil; assay type: functional, A2780 ADR
DMS-114 = experiment: Growth inhibition of human DMS114 cells after 48 hrs by SRB assay; assay type: functional; conditions: DMS-114, 48 h
SNB-78 = experiment: Growth inhibition of human SNB78 cells after 48 hrs by SRB assay; assay type: functional; conditions: SNB-78, 48 h
ACHN = experiment: Growth inhibition of human ACHN cells after 48 hrs by SRB assay; assay type: functional
OVCAR-8 = experiment: Growth inhibition of human OVCAR8 cells after 48 hrs by SRB assay; assay type: functional; conditions: OVCAR-8, 48 h
[5] = Growth inhibition of human BSY1 cells after 48 hrs by SRB assay; assay type: functional; conditions: BSY-1, 48 h
NCI-H226 = experiment: Growth inhibition of human NCI-H226 cells after 48 hrs by SRB assay; assay type: functional; conditions: NCI-H226, 48 h
OVCAR-4 = experiment: Growth inhibition of human OVCAR4 cells after 48 hrs by SRB assay; assay type: functional; conditions: OVCAR-4, 48 h
[6] = read-out: LC50 (the source's name)
[7] = read-out: pLC50 (the source's name) (converted)

C=C1[C@@H](OC(C)=O)CC[C@@]2(C)C[C@H](OC(C)=O)C3=C(C)C[C@H](OC(=O)C(C)CC)[C@@H]([C@@H](OC(C)=O)[C@H]12)C3(C)C (some centres not stated)
GI50 ([1]; read-out: GI50): 25 µM
CC50 [1, 6]: > 100 µM
TGI ([1]; read-out: TGI): > 100 µM
GI50 ([1]; read-out: pGI50 (converted)): 25.1 µM
CC50 [1, 7]: 100 µM
TGI ([1]; read-out: pTGI (converted)): 100 µM
GI50 (HCC 2998; read-out: GI50): 27 µM
CC50 (HCC 2998; [6]): > 100 µM
TGI (HCC 2998; read-out: TGI): > 100 µM
GI50 (HCC 2998; read-out: pGI50 (converted)): 27.5 µM
CC50 (HCC 2998; [7]): 100 µM
TGI (HCC 2998; read-out: pTGI (converted)): 100 µM
GI50 (MKN-28; read-out: GI50): 31 µM
CC50 (MKN-28; [6]): > 100 µM
TGI (MKN-28; read-out: TGI): > 100 µM
GI50 (MKN-28; read-out: pGI50 (converted)): 30.9 µM
CC50 (MKN-28; read-out: pLC50 (converted)): > 100 µM
TGI (MKN-28; read-out: pTGI (converted)): 100 µM
GI50 (OVCAR-3; read-out: GI50): 21 µM
CC50 (OVCAR-3; [6]): > 100 µM
TGI (OVCAR-3; read-out: TGI): 99 µM
GI50 (OVCAR-3; read-out: pGI50 (converted)): 20.4 µM
CC50 (OVCAR-3; read-out: pLC50 (converted)): > 100 µM
TGI (OVCAR-3; read-out: pTGI (converted)): 100 µM
Activity [2]: 256%
Activity [3]: 701%
GI50 (MCF7; read-out: GI50): 24 µM
CC50 (MCF7; [6]): > 100 µM
TGI (MCF7; read-out: TGI): 93 µM
GI50 (MCF7; read-out: pGI50 (converted)): 24 µM
CC50 (MCF7; read-out: pLC50 (converted)): > 100 µM
TGI (MCF7; read-out: pTGI (converted)): 93.3 µM
GI50 (MKN-74; read-out: GI50): 30 µM
CC50 (MKN-74; [6]): > 100 µM
TGI (MKN-74; read-out: TGI): > 100 µM
GI50 (MKN-74; read-out: pGI50 (converted)): 30.2 µM
CC50 (MKN-74; [7]): 100 µM
TGI (MKN-74; read-out: pTGI (converted)): 100 µM
GI50 (NCI-H460; read-out: GI50): 36 µM
CC50 (NCI-H460; [6]): > 100 µM
TGI (NCI-H460; read-out: TGI): > 100 µM
GI50 (NCI-H460; read-out: pGI50 (converted)): 35.5 µM
TGI (NCI-H460; read-out: pTGI (converted)): 100 µM
GI50 (NCI-H522; read-out: GI50): 15 µM
CC50 (NCI-H522; [6]): > 100 µM
TGI (NCI-H522; read-out: TGI): 49 µM
GI50 (NCI-H522; read-out: pGI50 (converted)): 24 µM
CC50 (NCI-H522; [7]): 100 µM
TGI (NCI-H522; read-out: pTGI (converted)): 49 µM
GI50 (SK-OV-3; read-out: GI50): 68 µM
CC50 (SK-OV-3; [6]): > 100 µM
TGI (SK-OV-3; read-out: TGI): > 100 µM
GI50 (SK-OV-3; read-out: pGI50 (converted)): 69.2 µM
CC50 (SK-OV-3; [7]): 100 µM
TGI (SK-OV-3; read-out: pTGI (converted)): 100 µM
GI50 (NCI-H23; read-out: GI50): 23 µM
CC50 (NCI-H23; [6]): > 100 µM
TGI (NCI-H23; read-out: TGI): 69 µM
GI50 (NCI-H23; read-out: pGI50 (converted)): 22.9 µM
CC50 (NCI-H23; [7]): 100 µM
TGI (NCI-H23; read-out: pTGI (converted)): 69.2 µM
GI50 (KM12; read-out: GI50): 42 µM
CC50 (KM12; [6]): > 100 µM
TGI (KM12; read-out: TGI): > 100 µM
GI50 (KM12; read-out: pGI50 (converted)): 41.7 µM
CC50 (KM12; read-out: pLC50 (converted)): > 100 µM
TGI (KM12; read-out: pTGI (converted)): 100 µM
Activity [4]: 95%
GI50 (DMS-114; read-out: GI50): 10 µM
CC50 (DMS-114; [6]): > 100 µM
TGI (DMS-114; read-out: TGI): 57 µM
GI50 (DMS-114; read-out: pGI50 (converted)): 10 µM
CC50 (DMS-114; [7]): 100 µM
TGI (DMS-114; read-out: pTGI (converted)): 57.5 µM
GI50 (SNB-78; read-out: GI50): 50 µM
CC50 (SNB-78; [6]): > 100 µM
TGI (SNB-78; read-out: TGI): > 100 µM
GI50 (SNB-78; read-out: pGI50 (converted)): 50.1 µM
TGI (SNB-78; read-out: pTGI (converted)): 100 µM
GI50 (ACHN; read-out: GI50): 28 µM
CC50 (ACHN; [6]): > 100 µM
TGI (ACHN; read-out: TGI): > 100 µM
GI50 (ACHN; read-out: pGI50 (converted)): 28.2 µM
CC50 (ACHN; [7]): 100 µM
TGI (ACHN; read-out: pTGI (converted)): 100 µM
GI50 (OVCAR-8; read-out: GI50): 37 µM
CC50 (OVCAR-8; [6]): > 100 µM
TGI (OVCAR-8; read-out: TGI): > 100 µM
GI50 (OVCAR-8; read-out: pGI50 (converted)): 37.2 µM
TGI (OVCAR-8; read-out: pTGI (converted)): 100 µM
GI50 ([5]; read-out: GI50): 30 µM
CC50 [5, 6]: > 100 µM
TGI ([5]; read-out: TGI): > 100 µM
GI50 ([5]; read-out: pGI50 (converted)): 30.2 µM
TGI ([5]; read-out: pTGI (converted)): 100 µM
GI50 (NCI-H226; read-out: GI50): 32 µM
CC50 (NCI-H226; [6]): > 100 µM
TGI (NCI-H226; read-out: TGI): > 100 µM
GI50 (NCI-H226; read-out: pGI50 (converted)): 32.4 µM
CC50 (NCI-H226; [7]): 100 µM
TGI (NCI-H226; read-out: pTGI (converted)): 100 µM
GI50 (OVCAR-4; read-out: GI50): 21 µM
CC50 (OVCAR-4; [6]): > 100 µM
TGI (OVCAR-4; read-out: TGI): > 100 µM
GI50 (OVCAR-4; read-out: pGI50 (converted)): 21.4 µM
CC50 (OVCAR-4; [7]): 100 µM
TGI (OVCAR-4; read-out: pTGI (converted)): 100 µM
